Data taken from BindingDB's records for doi:10.1021/jm800913d (National Institute On Drug Abuse, 2008).

Columns and labels:
[1] = biological target: Kappa-type opioid receptor (Homo sapiens, UniProt P41145); test: Displacement of [125I]IOXY from human recombinant kappa opioid receptor expressed in CHO cells
How it was run: (§1)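 Radioligand displacement run in CHO cells stably transfected to express the μ-, δ- or κ-opioid receptor, each receptor in its own line. The method follows the authors' earlier procedure. Each value comes from n=3 determinations.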

[2] = biological target: Delta-type opioid receptor (Homo sapiens, UniProt P41143); test: Displacement of [125I]IOXY from human recombinant delta opioid receptor expressed in CHO cells; how it was run: as §1
[3] = biological target: Mu-type opioid receptor (Homo sapiens, UniProt P35372); test: Displacement of [125I]IOXY from human recombinant mu opioid receptor expressed in CHO cells; how it was run: as §1
Mu-type opioid receptor, sequence (P35372 whole entry): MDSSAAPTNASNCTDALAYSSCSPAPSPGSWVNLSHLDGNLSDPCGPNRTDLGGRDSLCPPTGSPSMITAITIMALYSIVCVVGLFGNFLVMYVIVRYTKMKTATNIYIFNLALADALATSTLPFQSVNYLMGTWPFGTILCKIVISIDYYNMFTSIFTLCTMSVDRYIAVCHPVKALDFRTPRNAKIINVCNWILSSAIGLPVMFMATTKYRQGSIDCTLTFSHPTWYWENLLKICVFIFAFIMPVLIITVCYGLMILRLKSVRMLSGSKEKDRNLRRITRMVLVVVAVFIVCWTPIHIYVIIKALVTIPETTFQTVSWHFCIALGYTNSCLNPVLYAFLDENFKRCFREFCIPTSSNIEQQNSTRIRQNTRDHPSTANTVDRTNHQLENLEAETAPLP

Kappa-type opioid receptor, sequence (P41145 whole entry): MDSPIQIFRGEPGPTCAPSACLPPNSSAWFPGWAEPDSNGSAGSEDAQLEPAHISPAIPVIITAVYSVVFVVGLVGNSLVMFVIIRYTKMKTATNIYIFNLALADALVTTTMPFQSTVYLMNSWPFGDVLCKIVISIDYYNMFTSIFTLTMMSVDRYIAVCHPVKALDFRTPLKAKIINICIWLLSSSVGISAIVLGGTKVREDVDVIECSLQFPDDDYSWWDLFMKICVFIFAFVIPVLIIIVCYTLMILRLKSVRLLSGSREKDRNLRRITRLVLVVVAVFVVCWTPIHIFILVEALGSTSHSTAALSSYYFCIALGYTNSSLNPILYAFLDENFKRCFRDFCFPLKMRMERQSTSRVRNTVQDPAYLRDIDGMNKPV
Delta-type opioid receptor, sequence (P41143 whole entry): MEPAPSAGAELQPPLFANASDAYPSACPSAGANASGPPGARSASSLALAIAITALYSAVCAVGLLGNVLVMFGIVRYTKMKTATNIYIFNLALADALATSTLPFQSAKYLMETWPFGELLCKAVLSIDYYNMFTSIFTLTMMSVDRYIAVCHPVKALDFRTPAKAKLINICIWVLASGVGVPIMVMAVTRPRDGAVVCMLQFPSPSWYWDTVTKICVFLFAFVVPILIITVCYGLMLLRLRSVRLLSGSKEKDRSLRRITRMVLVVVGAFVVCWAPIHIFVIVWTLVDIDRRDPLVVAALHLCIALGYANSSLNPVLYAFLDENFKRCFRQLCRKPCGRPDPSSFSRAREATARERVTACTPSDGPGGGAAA

Row | Structure (SMILES) | Ki [1] | Ki [2] | Ki [3]
1 | CN1C[C@@H]2Oc3ccc(O)cc3[C@@]23CCC[C@@H]1C3 [(3R*,6aS*,11aR*)-1,3,4,5,6,11a-Hexahydro-2-methyl-2H-3,6a-methanobenzofuro[2,3-c]azocin-8-ol] | 620 nM | 2780 nM | –
2 | CN1C[C@@H]2Oc3c(O)cccc3[C@@]23CCC[C@@H]1C3 [(3R*,6aS*,11aR*)-1,3,4,5,6,11a-Hexahydro-2-methyl-2H-3,6amethanobenzofuro[2,3-c]azocin-10-ol] | 4820 nM | 3430 nM | –
3 | Oc1cccc2c1O[C@H]1CN(CCc3ccccc3)[C@@H]3CCC[C@]21C3 [(3R*,6aS*,11aR*)-1,3,4,5,6,11a-Hexahydro-2-phenethyl-2H-3,6a-methanobenzofuro [2,3-c]azocin-10-ol] | 200 nM | 2840 nM | 560 nM
4 | CN1CC[C@@]23C[C@@H]1CC[C@H]2Oc1c(O)cccc13 [(4R*,6aS*,11bR*)-2,3,4,5,6,6a-Hexahydro-3-methyl-1H-4,11b-methanobenzofuro[3,2-d]azocine-8-ol] | 910 nM | – | 3210 nM
5 | CN1CC[C@@]23C[C@@H]1CC[C@H]2Oc1ccc(O)cc13 [(4R*,6aS*,11bR*)-2,3,4,5,6,6a-Hexahydro-3-methyl-1H-4,11bmethanobenzofuro[3,2-d]azocine-10-ol] | – | > 10000 nM | > 10000 nM
6 | Oc1cccc2c1O[C@@H]1CC[C@H]3C[C@@]21CCN3CCc1ccccc1 [(4R*,6aS*,11bR*)-2,3,4,5,6,6a-Hexahydro-3-phenethyl-1H-4,11b-methanobenzofuro[3,2-d]azocine-8-ol] | 26 nM | 3710 nM | 190 nM
7 | Oc1ccc2c(c1)[C@@]13CCN(CCc4ccccc4)[C@@H](CC[C@H]1O2)C3 [(4R*,6aS*,11bR*)-2,3,4,5,6,6a-Hexahydro-3-phenethyl-1H-4,11b-methanobenzofuro[3,2-d]azocine-10-ol] | 78 nM | 4760 nM | 740 nM
